Assays:
Conditions in all cases: stereoisomer not certain
[1] = biological target: T1, UniProt Q8VF52
T1 sequence (whole entry): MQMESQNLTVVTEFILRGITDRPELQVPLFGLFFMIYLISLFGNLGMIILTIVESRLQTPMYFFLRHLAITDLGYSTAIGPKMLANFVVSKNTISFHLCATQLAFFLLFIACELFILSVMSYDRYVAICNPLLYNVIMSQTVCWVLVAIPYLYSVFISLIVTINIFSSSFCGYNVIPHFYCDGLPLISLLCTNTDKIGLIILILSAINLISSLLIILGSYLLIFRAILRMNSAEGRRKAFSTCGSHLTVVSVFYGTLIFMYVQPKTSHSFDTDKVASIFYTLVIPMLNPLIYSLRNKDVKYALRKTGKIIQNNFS
How it was run: (§1)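 Assay methods differ from source to source, frequently being transient luciferase assays in mammalian cell lines. For each receptor–molecule pair, the label responsive (active) applies when the original authors judged the measured signal statistically different from baseline, and non-responsive (inactive) applies otherwise.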

[2] = biological target: T2, UniProt Q8VFM8
T2 sequence (whole entry): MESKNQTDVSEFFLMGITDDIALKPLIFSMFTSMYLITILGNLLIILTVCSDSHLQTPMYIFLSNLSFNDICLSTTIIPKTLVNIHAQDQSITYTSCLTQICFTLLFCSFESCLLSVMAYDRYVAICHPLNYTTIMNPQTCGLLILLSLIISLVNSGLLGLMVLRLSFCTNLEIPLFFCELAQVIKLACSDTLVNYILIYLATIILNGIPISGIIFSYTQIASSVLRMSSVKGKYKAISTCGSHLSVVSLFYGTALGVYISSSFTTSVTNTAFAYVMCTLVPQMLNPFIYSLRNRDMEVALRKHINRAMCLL
How it was run: as §1

[3] = biological target: T3, UniProt Q8VFP5
T3 sequence (whole entry): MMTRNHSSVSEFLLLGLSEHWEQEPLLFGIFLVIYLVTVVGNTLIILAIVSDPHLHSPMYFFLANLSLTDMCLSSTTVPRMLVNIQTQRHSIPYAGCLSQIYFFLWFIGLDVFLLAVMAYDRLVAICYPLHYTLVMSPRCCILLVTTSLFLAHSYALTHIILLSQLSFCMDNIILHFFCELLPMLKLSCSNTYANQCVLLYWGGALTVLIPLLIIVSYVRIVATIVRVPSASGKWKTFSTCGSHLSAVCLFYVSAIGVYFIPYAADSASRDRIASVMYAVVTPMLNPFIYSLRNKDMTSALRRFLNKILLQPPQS
How it was run: as §1

[4] = biological target: T4, UniProt Q8VG01
T4 sequence (whole entry): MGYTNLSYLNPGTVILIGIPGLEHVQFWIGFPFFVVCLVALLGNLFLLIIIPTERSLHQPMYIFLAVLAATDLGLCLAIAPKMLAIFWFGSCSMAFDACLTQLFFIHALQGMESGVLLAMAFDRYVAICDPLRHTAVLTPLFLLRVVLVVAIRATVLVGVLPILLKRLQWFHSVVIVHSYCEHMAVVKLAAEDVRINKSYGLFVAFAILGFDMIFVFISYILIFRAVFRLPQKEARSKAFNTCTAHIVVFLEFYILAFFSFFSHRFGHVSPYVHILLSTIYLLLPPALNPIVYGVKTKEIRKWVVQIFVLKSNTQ
How it was run: as §1

[5] = biological target: T5, UniProt Q8VG27
T5 sequence (whole entry): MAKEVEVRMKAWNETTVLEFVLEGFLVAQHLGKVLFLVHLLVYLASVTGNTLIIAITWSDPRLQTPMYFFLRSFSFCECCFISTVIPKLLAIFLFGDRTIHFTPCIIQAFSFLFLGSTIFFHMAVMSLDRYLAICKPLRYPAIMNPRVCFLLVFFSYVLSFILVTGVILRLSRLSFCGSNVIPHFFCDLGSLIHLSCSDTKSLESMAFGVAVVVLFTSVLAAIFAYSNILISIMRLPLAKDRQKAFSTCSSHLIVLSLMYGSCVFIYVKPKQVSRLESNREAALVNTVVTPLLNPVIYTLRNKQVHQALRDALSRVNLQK
How it was run: as §1

[6] = biological target: T6, UniProt Q8VG53
T6 sequence (whole entry): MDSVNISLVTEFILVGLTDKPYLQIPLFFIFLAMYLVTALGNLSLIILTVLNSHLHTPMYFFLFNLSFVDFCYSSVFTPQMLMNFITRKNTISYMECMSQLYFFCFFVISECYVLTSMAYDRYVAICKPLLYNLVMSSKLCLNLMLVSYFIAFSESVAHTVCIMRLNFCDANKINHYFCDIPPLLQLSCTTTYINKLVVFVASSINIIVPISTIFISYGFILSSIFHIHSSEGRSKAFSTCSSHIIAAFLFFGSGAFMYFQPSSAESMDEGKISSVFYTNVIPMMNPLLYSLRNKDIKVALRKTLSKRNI
How it was run: as §1

[7] = biological target: T7, UniProt Q8VG64
T7 sequence (whole entry): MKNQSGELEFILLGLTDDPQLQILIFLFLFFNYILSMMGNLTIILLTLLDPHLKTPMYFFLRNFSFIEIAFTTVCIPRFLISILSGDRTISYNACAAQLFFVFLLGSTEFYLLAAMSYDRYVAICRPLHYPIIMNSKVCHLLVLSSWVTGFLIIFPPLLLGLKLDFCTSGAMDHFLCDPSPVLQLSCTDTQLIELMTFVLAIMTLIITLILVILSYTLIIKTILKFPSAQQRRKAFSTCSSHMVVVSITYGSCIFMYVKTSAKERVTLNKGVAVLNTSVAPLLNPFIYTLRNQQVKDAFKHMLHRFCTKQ
How it was run: as §1

[8] = biological target: T8, UniProt Q8VGB9
T8 sequence (whole entry): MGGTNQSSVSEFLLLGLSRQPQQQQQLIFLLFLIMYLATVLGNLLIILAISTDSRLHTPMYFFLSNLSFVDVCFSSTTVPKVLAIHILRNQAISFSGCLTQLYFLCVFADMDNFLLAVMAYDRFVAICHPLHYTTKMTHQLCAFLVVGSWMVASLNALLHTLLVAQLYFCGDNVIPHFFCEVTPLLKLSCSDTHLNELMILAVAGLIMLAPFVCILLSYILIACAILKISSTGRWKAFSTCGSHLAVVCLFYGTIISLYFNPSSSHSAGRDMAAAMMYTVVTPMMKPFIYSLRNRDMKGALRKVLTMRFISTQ
How it was run: as §1

[9] = biological target: T9, UniProt Q8VGC6
T9 sequence (whole entry): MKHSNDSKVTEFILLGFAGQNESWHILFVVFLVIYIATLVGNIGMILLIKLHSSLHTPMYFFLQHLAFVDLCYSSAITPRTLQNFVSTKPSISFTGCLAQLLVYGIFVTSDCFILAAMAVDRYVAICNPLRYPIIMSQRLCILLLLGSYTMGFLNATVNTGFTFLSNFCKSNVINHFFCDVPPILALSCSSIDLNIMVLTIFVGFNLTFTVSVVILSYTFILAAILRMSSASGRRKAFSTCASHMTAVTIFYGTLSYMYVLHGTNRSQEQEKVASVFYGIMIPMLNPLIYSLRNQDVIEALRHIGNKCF
How it was run: as §1

[10] = biological target: T10, UniProt Q8VGJ3
T10 sequence (whole entry): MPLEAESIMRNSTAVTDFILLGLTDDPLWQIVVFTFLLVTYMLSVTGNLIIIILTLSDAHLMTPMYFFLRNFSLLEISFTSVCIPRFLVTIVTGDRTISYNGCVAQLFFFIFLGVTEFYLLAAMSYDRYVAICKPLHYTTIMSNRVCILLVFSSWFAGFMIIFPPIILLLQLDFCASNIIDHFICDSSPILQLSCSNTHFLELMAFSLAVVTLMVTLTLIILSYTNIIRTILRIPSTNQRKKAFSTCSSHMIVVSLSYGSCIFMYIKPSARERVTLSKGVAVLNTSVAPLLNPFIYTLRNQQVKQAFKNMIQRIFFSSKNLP
How it was run: as §1

Measured: odorant receptor agonist call

Cc1ccc(OC(=O)Cc2ccccc2)cc1
inactive: all assays above
